Results as given in PubChem BioAssay AID623875 (Vanderbilt Specialized Chemistry Center, 2012).
Several values for one entry are separate records, joined by “and”; a condition that tells them apart may be missing. Identical values can stand only once.

Biological target: Metabotropic glutamate receptor 4 (Rattus norvegicus) (UniProt P31423)
Assay: mGlu4 PAM potency and efficacy – thallium flux, HEK/GIRK cells, rat, SAR follow-up (AID 623875)
Conditions: HEK/GIRK rat mGlu4, thallium flux fluorescence
In short: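 material = rat mGlu4 in HEK/GIRK/M4 cells | also added = glutamate with thallium | compound = 10-point concentration-response series, threefold dilution steps | times = dye loading 1 h at room temperature, compound preincubation ~2.5 min before agonist | technique = Tl+ flux fluorescence, FluoZin-2 AM | read-out basis = EC50 from fluorescence slope, four-parameter fit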

Metabotropic glutamate receptor 4 (Rattus norvegicus), sequence (P31423 whole entry, looked up): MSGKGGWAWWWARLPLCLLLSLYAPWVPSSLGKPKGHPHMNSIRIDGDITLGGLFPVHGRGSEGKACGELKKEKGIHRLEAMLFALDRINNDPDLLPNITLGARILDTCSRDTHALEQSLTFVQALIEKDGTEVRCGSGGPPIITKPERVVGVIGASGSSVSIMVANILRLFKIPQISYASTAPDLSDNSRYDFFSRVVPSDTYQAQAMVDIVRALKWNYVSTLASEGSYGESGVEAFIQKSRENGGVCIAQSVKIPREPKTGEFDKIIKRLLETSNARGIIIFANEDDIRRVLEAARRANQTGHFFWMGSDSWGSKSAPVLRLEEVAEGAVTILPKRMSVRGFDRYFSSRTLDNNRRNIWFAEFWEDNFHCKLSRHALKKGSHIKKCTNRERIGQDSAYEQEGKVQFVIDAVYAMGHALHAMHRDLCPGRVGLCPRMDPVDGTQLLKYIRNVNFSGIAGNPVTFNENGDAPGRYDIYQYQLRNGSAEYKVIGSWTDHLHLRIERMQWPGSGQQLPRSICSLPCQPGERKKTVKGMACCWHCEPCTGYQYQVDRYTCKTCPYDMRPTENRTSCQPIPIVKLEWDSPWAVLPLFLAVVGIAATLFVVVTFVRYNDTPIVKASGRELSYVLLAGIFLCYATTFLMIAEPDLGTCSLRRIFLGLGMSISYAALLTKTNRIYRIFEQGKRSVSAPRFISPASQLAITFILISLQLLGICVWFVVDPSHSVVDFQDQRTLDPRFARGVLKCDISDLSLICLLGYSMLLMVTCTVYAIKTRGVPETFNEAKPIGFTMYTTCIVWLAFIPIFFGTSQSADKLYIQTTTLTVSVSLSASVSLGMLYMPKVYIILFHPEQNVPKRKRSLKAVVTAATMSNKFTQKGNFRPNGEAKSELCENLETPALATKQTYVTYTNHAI

COc1cc2nc(-c3ccccn3)[nH]c2cc1Cl was tested, and the EC50 was 6330 nM.
Work on O=C(Nc1ccc2c(c1)C(=O)NC2=O)c1ccccn1 yielded an EC50 of 2120 nM.
With Clc1cccc(Nc2ncnc3cccnc23)c1 the EC50 was 2580 nM.
For O=C(Nc1cccc(Cl)c1)c1ccccn1, the EC50 was 330 nM.
For Fc1cccc(Nc2noc3cccnc23)c1, the EC50 was 530 nM.
With CC(C)N(C(=O)c1ccccn1)c1cccc(Cl)c1 the EC50 was 10300 nM.
Clc1ccc2nc(-c3ccccn3)[nH]c2c1 gave an EC50 of 1020 nM.
In the case of Clc1cccc(Nc2noc3cccnc23)c1, the EC50 is reported as 70 nM and 80 nM.
For COc1cc(Nc2noc3cccnc23)ccc1Cl, the EC50 was 1190 nM.
Work on O=C(Nc1ccc2cn[nH]c2c1)c1ccccn1 yielded an EC50 of 980 nM.
FC(F)Oc1cccc(Nc2noc3cccnc23)c1 was tested, and the EC50 was 110 nM and 130 nM.
